Screening results deposited in PubChem by several laboratories.
In the library only some 1.3% were active in any assay of this set; here they are far more common.
Lipid droplet = hepatic lipid droplet formation modulation; AML12 mouse hepatocytes, oleate lipid droplets, BODIPY imaging; inhibition, % at 6.5 µM; actives 0.4% (n = 240,000); AID 1656;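 active = lipid droplet intensity inhibited by at least 50%, with more than 500 cells counted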
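Material – AML12 mouse liver cells · Also added – oleate loading, 100 µM · Compound dosing – 6.5 µM single-point dosing · Times – overnight treatment with compound plus oleate · Measured by – fluorescence imaging, 20x objective, two fields per well · Read-out – percent inhibition of filter-corrected integrated lipid droplet intensity per well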
HCV NS3 hel inh = blocks Hepatitis C virus NS3 helicase unwinding. NS3 helicase DNA unwinding, Cy5 molecular beacon fluorescence. inhibition, % at 10.9 µM. actives 0.56% (n = 290,000). AID 1800;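 active = inhibition above the mean of all tested compounds plus 3 SD, set per campaign, cut at about 35% in these data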;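 note: 0% = DMSO wells and 100% = thioflavine S control wells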
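Measured by: Cy5 fluorescence, 0 and 60 min reads / Assay system: NS3 helicase fragment of HCV / Control set: low DMSO, high thioflavine S at 110 µM / Times: 1 h reaction at 25 °C, ATP-initiated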
core dimer inh = HCV core protein dimerization inhibition | TR-FRET GST/Flag-core106 dimerization, 1536-well | actives 0.33% (n = 300,000) | inhibition, % at 5 µM;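 active = inhibition above the mean of all tested compounds plus 3 SD, set per screening campaign, cut at about 45% in these data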
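Assay system: Tagged HCV core106 pair (GST and Flag) | Buffer or medium: KF-containing HEPES buffer, pH 7.45, DTT, CHAPS, BSA | Also added: Eu donor and XL665 acceptor anti-tag antibodies | Dosing: One concentration, 5 µM, in 0.5% DMSO | Timing: 4 h at 22.5 °C | Technique: TR-FRET 671 and 617 nm emission | Repeats: Singlicate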
Tb MetRS inh = Trypanosoma brucei MetRS inhibition; purified T. brucei MetRS, ATP depletion, Kinase-Glo luminescence; inhibition, % at 11.9 µM; actives 0.4% (n = 360,000); AID 624268;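 active = inhibition above a per-plate cutoff of the control wells' mean inhibition plus 3 SD, cut at about 5.5% in these data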;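 note: 0% = DMSO wells median and 100% = median of wells with control inhibitor compound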
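Dosing: 11.9 µM compound single dose, 0.9% DMSO; Assay system: purified T. brucei MetRS enzyme; Measured by: Kinase-Glo luciferase luminescence reporting remaining unconsumed ATP; Schedule: 15 min plus 2 h at 25 °C.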
TbMetRS confirm = Trypanosoma brucei MetRS inhibition confirmed; actives 93% (n = 1,400); inhibition, % at 11.9 µM; T. brucei MetRS enzyme, luminescence (ATP depletion); shares compounds with Tb MetRS inh; in the data active = inhibition above about 7%
Jurkat cytotox = counter-screen for T. brucei MetRS inhibitors: Jurkat cell cytotoxicity; shares compounds with Tb MetRS inh; Jurkat cells viability, ATP luminescence; inhibition, % at 8.3 µM; actives 12% (n = 1,400); in the data active = inhibition above about 15%;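 note: 0% = vehicle and 100% = reference inhibitor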
TbMetRS FP orth = T. brucei MetRS inhibition, orthogonal assay | shares compounds with Tb MetRS inh | purified T. brucei MetRS, fluorescence polarization | inhibition, % at 11.9 µM | actives 44% (n = 1,400) | AID 651607; in the data active = inhibition above about 17%;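 note: 0% = vehicle wells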
Numbers without * were called inactive; nt = no result shown.

SMILES	Lipid droplet	HCV NS3 hel inh	core dimer inh	Tb MetRS inh	TbMetRS confirm	Jurkat cytotox	TbMetRS FP orth
O=C1CC(c2ccccc2)CC2=C1C(c1ccccn1)Nc1ccccc1N2 (stereo not drawn)	14	-7	3	-1	nt	nt	nt
ClC(Cl)(Cl)C1=NCc2nnn(Cc3ccccc3)c2N1	nt	nt	nt	0	nt	nt	nt
NC1=NC(=O)/C(=C\c2ccc(-c3ccc(Cl)cc3)o2)S1	0	24	-19	9.1*	34*	22*	49*
Cc1noc(/C=C/N(C)C)c1S(=O)(=O)N1CCC(C(=O)Nc2ccc(Cl)cc2)CC1	3	17	0	0	nt	nt	nt
COc1cccc(CNC(=O)CSc2nnc3c(n2)[nH]c2ccccc23)c1	-14	14	-10	20*	64*	5	35*
Cc1ccc(-n2nc3c(=O)n(C(C)C(=O)NC4CC4)nc(C)c3c2C)cc1 (stereo not drawn)	-2	13	-4	0	nt	nt	nt
O=C(CSc1nc2ccccc2[nH]1)NCCc1ccc(Cl)cc1	-3	-11	-3	32*	37*	1	17*
CCc1nnc(N/N=C\c2ccc(OC(C)=O)c(OC)c2)n1N	8	-5	-4	6.6*	4	4	4
CN1CCN(C(=O)C[C@@H]2C=C[C@H](NS(=O)(=O)c3cccc(F)c3)[C@@H](CO)O2)CC1	nt	nt	nt	0	nt	nt	nt
Cc1c(CC(=O)O)c(=O)oc2c(C)c(OCc3ccc(F)cc3F)ccc12	-1	6	7	-2	nt	nt	nt
O=C(NCc1ccco1)c1ccc(S(=O)(=O)N2CCCCC2)cc1	10	20	-2	0	nt	nt	nt
O=C(Cc1cccs1)NCc1cccc(Cl)c1	4	22	nt	2	nt	nt	nt
CC/C(=N/O)C(=O)c1ccc(Br)cc1	0	5	-9	6.2*	19*	-3	11
COc1ccc(C2/C(=C(/O)c3ccc(C)cc3)C(=O)C(=O)N2c2ccccn2)cc1OC (stereo not drawn)	9	14	2	1	nt	nt	nt
O=C(c1ccc(-n2cncn2)c([N+](=O)[O-])c1)N1CCN(c2cccc(Cl)c2)CC1	-2	3	0	5.8*	20*	5	6
CCC1C/C(=C\c2cc(OC)c(OC)cc2OC)C(=O)/C(=C/c2cc(OC)c(OC)cc2OC)C1 (stereo not drawn)	-6	-25	17	-1	nt	nt	nt
O=C(NCc1ccc2c(c1)OCO2)c1ccc(N2CCCCCC2)c([N+](=O)[O-])c1	4	2	12	0	nt	nt	nt
Cc1ccc(C(O)c2ncc(-c3cccc4ccccc34)[nH]2)cc1F (stereo not drawn)	nt	nt	nt	0	nt	nt	nt
O=C(Cc1ccccc1)N/N=C/c1cccn1-c1ccc([N+](=O)[O-])cc1	1	-1	23	13*	34*	-2	17
Clc1ccc2nc(SCc3nnc(-c4ccccc4)o3)[nH]c2c1	nt	-8	-1	7.5*	17*	6	7
O=C(CC1SC(=Nc2ccccc2)N(Cc2ccccn2)C1=O)Nc1ccc(Br)cc1 (stereo not drawn)	2	-9	15	19*	38*	3	16
CCn1c(SCC(=O)Nc2ccc(OC)cc2)nc2nc3c(cc2c1=O)COC(C)(C)C3	-1	7	0	-1	nt	nt	nt
Cc1ccc(C)c(S(=O)(=O)N2CCN(C(=O)c3ccc(-n4cncn4)c([N+](=O)[O-])c3)CC2)c1	nt	nt	3	1	nt	nt	nt
CC/C(O)=C1\C(=O)CCCC1=NCc1nc2ccccc2[nH]1	1	16	-5	8.9*	16*	2	5
Cc1ccc(-n2ncc3c2CCCC3NC(=O)CCc2cnccn2)cc1C (stereo not drawn)	1	-3	2	0	nt	nt	nt
CCOC(=O)c1sc(NC(=O)Nc2ccccc2)cc1C	-4	-15	1	11*	28*	15	36*
COc1ccc(C(=O)N/C(=C\c2ccc3c(c2)OCO3)C(=O)NCCc2nc3ccccc3[nH]2)cc1	-1	4	2	6.9*	11*	1	7
COCCN1CC(=O)N2C(c3cccc(OC)c3)c3[nH]c4ccccc4c3C[C@H]2C1=O (stereo partly drawn)	nt	-9	-4	11*	24*	0	7
